Assay outcomes (PubChem)
OX1R antag-1: OX1R (HCRTR1) antagonists, primary screen, fluorescence, CHO/OX1R cells, Fluo-8 calcium, orexin A | Orexin/Hypocretin receptor type 1 (Homo sapiens), O43613 | Fluo-8 calcium fluorescence | inhibition, % at 5 µM | 330,000 tested, 0.43% active | AID 434989, 2010;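 active = inhibition above its plate's threshold, mean inhibition of all tested compounds on the plate plus 3 SD, cut at about 37% in these data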;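 note: 0% = orexin A challenge wells and 100% = SB-334867-A antagonist wells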
TAAR1 antagonist: human TAAR1 antagonists, primary screen, Fluo-8 calcium fluorescence, CHO RD-HGA16 cells; antagonist; AID 624466, 2012; inhibition, % at 3 µM; 360,000 tested, 1.5% active;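 active = inhibition above a per-plate cutoff, the mean inhibition of test compounds on that plate plus 3 SD, cut at about 49% in these data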;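 note: 0% = DMSO plus EC80 beta-PEA response and 100% = DMSO alone without agonist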
Target sequence (Q96RJ0 whole entry, looked up): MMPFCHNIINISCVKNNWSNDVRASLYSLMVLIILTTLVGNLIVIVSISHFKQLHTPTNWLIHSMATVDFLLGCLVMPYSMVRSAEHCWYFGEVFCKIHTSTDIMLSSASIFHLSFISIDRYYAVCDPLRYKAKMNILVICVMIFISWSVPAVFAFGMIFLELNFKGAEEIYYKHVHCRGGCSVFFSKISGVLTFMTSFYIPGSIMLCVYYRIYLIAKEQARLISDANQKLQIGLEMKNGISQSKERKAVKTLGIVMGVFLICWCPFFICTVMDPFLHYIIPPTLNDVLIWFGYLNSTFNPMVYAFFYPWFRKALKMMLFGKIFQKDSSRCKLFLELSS
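Assay system: RD-HGA16 CHO cells with stable hTAAR1 and Gα16 / Reagent: EC80 β-phenethylamine stimulus / Doses: 3 µM, single point / Timing: dye loading 75 min at 37 °C, then 30 min room temperature / Measured by: Fluo-8 intracellular calcium dye fluorescence, real-time kinetic reads / Controls: vehicle wells and EC80 agonist wells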
OX1R antag-2: antagonists of human orexin 1 receptor (OX1R). Orexin/Hypocretin receptor type 1 (Homo sapiens), O43613. OX1R-expressing cells, FRET antagonist read-out. inhibition, % at 6.6 µM. 330,000 tested, 1.8% active; in the data active = inhibition mostly above about 38%, no sharp cut-off; inactive = mostly below about 40%;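 note: 0% = agonist challenge alone and 100% = reference antagonist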
CHO parental Ca: ATP-evoked calcium signal inhibitors, parental CHO, primary screen, counter-screen for OX1R antagonist project, cell-based, fluorescence, Fluo-8 calcium dye; 330,000 tested, 0.63% active; inhibition, % at 5.6 µM; AID 463079, 2010; parental CHO-K1, ATP-induced calcium, Fluo-8 fluorescence;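 active = inhibition above that plate's mean sample inhibition plus 3 SD, cut at about 26% in these data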;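 note: 0% = ATP-challenged DMSO wells and 100% = DMSO wells without ATP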
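Material: parental CHO cells / Compound: single nominal dose of 5.6 µM per compound / Signal: Fluo-8 fluorescence / Replicates: singlicate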
GPR7 antagonist: GPR7 receptor antagonists, primary screen, cell-based, fluorescence, single concentration; Neuropeptides B/W receptor type 1 (Homo sapiens), P48145; GPR7-expressing cells, fluorescence antagonist assay; inhibition, % at 4.4 µM; 290,000 tested, 1.1% active; in the data active = inhibition above about 16%, passing the limit was not always enough;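 note: cells stimulated with the agonist NPW; 0% = agonist with vehicle and 100% = vehicle without agonist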
Target sequence (P48145 whole entry, looked up): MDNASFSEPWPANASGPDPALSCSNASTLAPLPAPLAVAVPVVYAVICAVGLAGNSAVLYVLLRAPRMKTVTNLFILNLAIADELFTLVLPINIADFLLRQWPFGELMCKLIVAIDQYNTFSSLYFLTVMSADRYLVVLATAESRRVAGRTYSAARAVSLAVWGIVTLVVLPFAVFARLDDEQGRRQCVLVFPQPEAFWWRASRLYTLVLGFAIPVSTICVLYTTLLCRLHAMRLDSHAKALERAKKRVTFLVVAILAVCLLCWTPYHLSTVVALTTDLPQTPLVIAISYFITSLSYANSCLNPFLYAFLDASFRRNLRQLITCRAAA
TAAR1 ag: human TAAR1 agonists, primary screen, Fluo-8 calcium fluorescence, CHO RD-HGA16 cells; Trace amine-associated receptor 1 (Homo sapiens), Q96RJ0; vehicle wells 0%, saturating PEA agonist 100%; activation, % at 3 µM; 360,000 tested, 0.99% active;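 active = activation above the mean activation of all test compounds in the run plus 3 SD, cut at about 38% in these data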
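System: CHO RD-HGA16 cells carrying human TAAR1 plus Gα16; Incubation: 17-24 h seeding, 75 min 37 °C dye, 30 min RT; Measured by: Fluo-8 fluorescence, 5 s baseline then 140 s kinetic read; Control set: DMSO and PEA EC100; Replication: single well for each compound.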
The depositor's hits bear a star; · = no result given. A selection: hits, their analogues and other compounds. The true share with any hit is near 4.6%.

SMILES	OX1R antag-1	TAAR1 antagonist	OX1R antag-2	CHO parental Ca	GPR7 antagonist	TAAR1 ag
Cc1nn(Cc2c(Cl)cccc2Cl)c(C)c1NC(=O)c1cc(C(C)C)on1	89*	-10	6	91*	-5	0
CC(C)[C@@H](C)/C=C/[C@@H](C)[C@H]1CC[C@@H]2[C@]1(C)CCC1[C@]23C=C[C@]2(C[C@@H](O)CC[C@]12C)N(c1cnccn1)O3 (stereo partly specified)	·	-11	·	·	·	2
Nc1cc(=O)n(Cc2ccccc2)c(N)c1C(=O)NCc1ccccc1	·	-2	·	·	·	4
CC(=O)Nc1ccc(CCc2nc3ccccc3[nH]2)cc1	2	-9	4	4	-16	5
CC(C)NC(=O)C1(C)CN(S(C)(=O)=O)CC(=O)N1Cc1cccc(C(F)(F)F)c1 (stereo unspecified)	·	-11	·	·	·	6
Cc1sc2nc(CSC(C)C(=O)N(C)CC(=O)Nc3ccccc3C(F)(F)F)[nH]c(=O)c2c1C (stereo unspecified)	7	10	71*	-23	·	7
CCCCCCc1ccc(-c2ccc(C#N)cc2)cc1	·	-18	·	·	·	1
C=CCn1c(-c2cccs2)nc2nc3ccccc3nc21	-13	15	72*	-20	-16	11
C=CCn1c(C(C)NC(=O)CCC)nc2ccccc21 (stereo unspecified)	-1	-16	10	4	20*	7
COc1cccc(C(C(=O)NCc2ccccc2)N2CCN(C(=O)C3CCCO3)CC2)c1OC (stereo unspecified)	·	-6	·	·	·	0
O=C(CNc1cc(S(=O)(=O)N2CCOCC2)ccc1N1CCCC1)Nc1ccc(Cl)cc1F	·	-6	·	·	·	6
COc1cc(C(=O)Nc2cccc(NC(=O)c3ccccc3)c2)cc(OC)c1OC	-16	46	8	-15	-22	14
Cc1ccc(C(=O)N/C(=C\c2ccco2)C(=O)NCCc2c[nH]c3ccccc23)cc1	5	7	36	-11	-10	1
Cc1nc2ccccc2n1CCOc1ccccc1	0	17	25	-4	1	7
CC(C)=CCCC(C)c1cc(C(=O)NCCc2ccc(O)cc2)c(N)s1 (stereo unspecified)	·	-1	·	·	·	40*
O=C1c2ccccc2-c2nccnc21	-8	9	111*	-4	4	7
CNc1nc(-c2ccccc2)c2sccc2n1	·	-22	·	·	·	-1
O=C(Nc1cccc2cccnc12)c1cccc([N+](=O)[O-])c1	-10	-6	16	-16	-15	0
Cc1ccc(-c2c(C(=O)N(C)Cc3ccccc3)oc(=O)c3ccccc23)cc1	-22	29	16	-3	19*	2
C/C(=N\NC(=O)C(N)=O)c1cccc([N+](=O)[O-])c1	21	-9	18	13	-2	0
FC(F)(F)c1ccc(NC(=S)NCc2ccccc2)cc1	28	34	18	30*	24*	13
CCC1(c2ccc(F)cc2)NC(=O)N(CC(=O)Nc2ccc(N3CCCCC3)cc2)C1=O (stereo unspecified)	-12	19	-10	1	·	60*
COc1ccccc1C(=O)Nc1ccccc1SC(=O)c1ccccc1OC	10	14	-1	19	12	2
CN(CC(=O)Nc1ccccc1Br)C(=O)COc1ccc2ccccc2c1	1	-14	41*	-16	·	10
CCN(CC)c1cc(NCCO)c([N+](=O)[O-])c2nonc12	-25	-21	53*	-13	4	3
SMILES	OX1R antag-1	TAAR1 antagonist	OX1R antag-2	CHO parental Ca	GPR7 antagonist	TAAR1 ag
CC(=O)Nc1ccc(Nc2ncnc3c2cnn3-c2ccccc2)cc1	1	27	12	-10	0	38*
COc1cc(C(=S)N2CCOCC2)ccc1OC(=O)c1ccccc1[N+](=O)[O-]	9	22	61*	-9	-17	13
Cc1cc(=O)oc(C)c1C(=O)NCC1COc2ccccc2O1 (stereo unspecified)	1	-11	2	-9	-3	40*
CCN(CC)C(=O)c1oc2ccc(S(=O)(=O)N3CCCCCC3)cc2c1C	-3	-12	19	-19	1	6
C=CCn1c(Cc2ccccc2)nc2c(cnn2-c2ccccc2)c1=O	6	23	13	39*	-2	1
O=C(COC(=O)c1ccccc1NCc1ccco1)Nc1ccc2c(c1)OCO2	-7	13	34	-6	-7	30
CC1CCCN(C(=S)Nc2ccc(S(=O)(=O)N3CCCCC3)cc2)C1 (stereo unspecified)	-21	-30	9	-10	-3	29
CC(=O)OC[C@]12CC[C@H]3[C@@](C)(CC[C@H]4C(C)(C)CCC[C@]34C)[C@@H]1C[C@H](C1=CC(=O)O[C@@H]1OC(C)=O)O2	19	·	0	64*	·	·
COc1ccc(NC(=O)c2cc(-c3cccs3)on2)cc1OC	0	13	21	-7	-15	42*
Cc1c(CNCCCc2ccccc2)c(C(=O)O)c(C)n1Cc1ccccc1	-13	-5	-1	-34	-1	11
COC(=O)C1=C(C)N(Cc2ccc(Br)cc2)C(=S)NC1c1cccc(OC)c1 (stereo unspecified)	·	33	·	·	·	0
CC(=O)N1C[C@@H](CN2C(=O)CCC2=O)[C@@H]2C[C@H]1c1ccccc1N2C	·	-2	·	·	·	2
COCCCOc1cc(NCc2ccccc2)c2ncn(C(C)C)c2c1	-22	-9	14	-19	·	15
O=C(CSc1nnc2c(n1)[nH]c1ccccc12)Nc1ccc(N2CCOCC2)cc1	-16	14	9	-18	15	-2
O=C(Nc1ccc(F)cc1F)C1CCN(c2ncnc3c2sc2cccc(F)c23)CC1	-12	17	46*	-5	-11	7
O=C(Nc1ccc(OCC(F)(F)C(F)F)c(C(F)(F)F)c1)c1ccccc1O	66*	14	85*	72*	18	9
N#Cc1c(NCCN)nc(NCc2ccccc2)c2c1CCN(Cc1ccccc1)C2	·	·	·	·	7	·
Cc1ccc(C2=C(O)c3ccccc3C(=O)C2=O)cc1	-12	5	41*	-6	-25	0
